Source: ChEMBL document CHEMBL1817591, “Novel benzofuroxan derivatives against multidrug-resistant Staphylococcus aureus strains: design using Topliss' decision tree, synthesis and biological assay” (2011)
Converted amounts (≈) assume the structure as drawn.

Assays:
[1] = tested on: Staphylococcus aureus; assay: Antibacterial activity against vancomycin-intermediate Staphylococcus aureus VISA3 at 2 times MIC of multidrug-resistant Staphylococcus aureus 3SP/R33 after 18 hrs by serial broth microdilution method; assay type: functional; details: VISA3, 18 h
Method in brief: (§1)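 Two-stage broth microdilution MIC in Tryptic Soy Broth, run in triplicate. Phase I used two-fold serial dilutions from DMSO/TSB 1:10 v/v stocks, with ampicillin and vancomycin as controls. The inoculum was 0.5 McFarland, diluted in saline and TSB. […] Phase II diluted a stock at twice the Phase I MIC across 11 columns.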

[2] = tested on: Staphylococcus aureus; assay: Antibacterial activity against multidrug-resistant Staphylococcus aureus 3SP/R33 after 18 hrs by serial broth microdilution method; assay type: functional; details: 3SP/R33, 18 h; method in brief: as §1

| SMILES | MIC [1] [µg/mL] | MIC [2] [µg/mL] |
| --- | --- | --- |
| O=C(N/N=C/c1ccc2c(c1)no[n+]2[O-])c1ccc(Cl)c(Cl)c1 | 11.8 | 7.5 (≈ 21.4 µM) |
| O=C(N/N=C/c1ccc2c(c1)no[n+]2[O-])c1ccc([N+](=O)[O-])c(C(F)(F)F)c1 | 11.4 | 7.5 (≈ 19 µM) |
| O=C(N/N=C/c1ccc2c(c1)no[n+]2[O-])c1ccc(Cl)cc1Cl | 17.7 | 15 (≈ 42.7 µM) |
| O=C(N/N=C/c1ccc2c(c1)no[n+]2[O-])c1ccc([N+](=O)[O-])cc1 | 21.9 | 15 (≈ 45.8 µM) |
| O=C(N/N=C/c1ccc2c(c1)no[n+]2[O-])c1ccc(Br)cc1 | 18 | 10 (≈ 27.7 µM) |
| O=C(N/N=C/c1ccc2c(c1)no[n+]2[O-])c1ccc(Cl)cc1 | 15.3 | 10 (≈ 31.6 µM) |
| O=C(N/N=C/c1ccc2c(c1)no[n+]2[O-])c1ccccc1 | 16.2 | 10 (≈ 35.4 µM) |
| O=C(N/N=C/c1ccc2c(c1)no[n+]2[O-])c1ccc(C(F)(F)F)cc1 | 13.1 | 10 (≈ 28.6 µM) |
